# Reference: paper PMC3090455 (Analytical biochemistry, 2011)
# Assays:
# mEH [1] = experiment: Retest of screening hits with cSO as substrate; type: biochemical; details: suggests false positive in fluorescent assay
# mEH [2] = experiment: Retest of screening hits in inhibition potency assay with 11; type: biochemical; details: 10 μM
# Procedure, shortened: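 Hits from the library screen retested at 10 μM in the kinetic fluorescent format: 5 min preincubation with partially purified enzyme in Tris/HCl pH 8.5 with BSA at 30°C. Then 25 μM substrate, with 6-methoxy-2-naphthaldehyde monitored for 10 min.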
# human mEH [3] = target: T1, human mEH (Homo sapiens, UniProt P07099); experiment: High throughput screening end-point assay with 11, human mEH; type: biochemical; details: [I] 10 μM, [11] 25 μM, 30 min end-point, room temperature
# T1 sequence (P07099 1-455): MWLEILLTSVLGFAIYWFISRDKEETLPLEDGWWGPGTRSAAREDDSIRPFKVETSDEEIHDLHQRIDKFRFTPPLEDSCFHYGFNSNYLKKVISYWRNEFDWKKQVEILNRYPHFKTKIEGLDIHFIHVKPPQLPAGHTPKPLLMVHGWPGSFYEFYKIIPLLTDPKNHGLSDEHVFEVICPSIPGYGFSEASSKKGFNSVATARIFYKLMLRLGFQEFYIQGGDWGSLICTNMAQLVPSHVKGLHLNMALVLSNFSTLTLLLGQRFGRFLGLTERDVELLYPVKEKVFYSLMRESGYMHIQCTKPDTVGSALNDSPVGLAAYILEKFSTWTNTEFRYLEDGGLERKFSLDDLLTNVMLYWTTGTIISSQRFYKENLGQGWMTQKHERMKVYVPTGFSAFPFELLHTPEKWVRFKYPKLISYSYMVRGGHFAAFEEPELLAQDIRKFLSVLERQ
# Procedure, shortened: (§1)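 End-point screen of a pesticide library at 10 μM final. Recombinant partially purified enzyme (human 1.6, rat 0.5 μg/mL final) in 100 mM Tris/HCl pH 8.5 with 0.1 mg/mL BSA, preincubated with compounds 5 min at 30°C. Substrate added to 25 μM, then 30 min at room temperature in the dark before fluorescence reading (ex 330/em 465 nm). Buffer-only background and full-activity control wells; duplicate averages.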
# rat mEH [4] = target: T2, rat mEH (Rattus norvegicus, UniProt P07687); experiment: High throughput screening end-point assay with 11, rat mEH; type: biochemical; details: [I] 10 μM, [11] 25 μM, 30 min end-point, room temperature
# T2 sequence (P07687 1-455): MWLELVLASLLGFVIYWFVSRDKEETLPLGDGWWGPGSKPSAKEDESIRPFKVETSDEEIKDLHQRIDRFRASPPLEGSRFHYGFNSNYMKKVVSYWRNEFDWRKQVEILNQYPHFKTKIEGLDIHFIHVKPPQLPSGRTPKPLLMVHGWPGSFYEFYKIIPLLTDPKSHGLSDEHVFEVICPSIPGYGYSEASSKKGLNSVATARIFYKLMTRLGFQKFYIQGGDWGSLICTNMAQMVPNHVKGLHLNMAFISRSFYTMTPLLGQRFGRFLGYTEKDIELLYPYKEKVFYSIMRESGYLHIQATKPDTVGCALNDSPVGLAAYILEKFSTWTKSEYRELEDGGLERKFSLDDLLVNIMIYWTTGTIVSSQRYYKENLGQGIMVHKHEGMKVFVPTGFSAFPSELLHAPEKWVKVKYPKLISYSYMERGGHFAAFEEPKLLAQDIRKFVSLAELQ
# Procedure, shortened: as §1
# rat mEH [5] = target: T2, rat mEH; experiment: Specific activity of rat mEH for absorbent/fluorescent substrates; type: biochemical; details: [S] 50 μM, pH 9.0, 37°C, 4-nitrophenyl substrates
# Procedure, shortened: (§2)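 Partially purified recombinant enzyme (0.5–80 μg/mL final) in 100 mM Tris/HCl pH 9.0 with 0.1 mg/mL BSA, preincubated 5 min at 37°C. Substrate added at 50 μM final from 5 mM DMSO stock; buffer-only wells gave background. Read kinetically for 5 min: 4-nitrophenol at 450 nm, or fluorescence (coumarin ex 355/em 450; naphthaldehyde ex 330/em 465). Signals converted via standard curves (0.005–0.5 μM); 8 replicates.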
# human mEH [6] = target: T1, human mEH; experiment: Specific activity of human mEH for absorbent/fluorescent substrates; type: biochemical; details: [S] 50 μM, pH 9.0, 37°C, 4-nitrophenyl substrates
# Procedure, shortened: as §2
# Background = type: physicochemical; details: [S] 50 μM, Tris/HCl 100 mM pH 9.0, 0.1 mg/mL BSA, 37°C, 4-nitrophenol absorbance
# Procedure, shortened: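 Enzyme-free control wells held Tris/HCl (100 mM, pH 9.0, 0.1 mg/mL BSA), preincubated 5 min at 37°C. Substrate was added from a 5 mM DMSO stock working solution to 50 μM final, and product was read kinetically for 5 min. Read-out was 4-nitrophenol absorbance at […] fluorescence (ex 355/em 450 or ex 330/em 465 nm). Signals were converted to molar amounts via 0.005–0.5 μM standard curves; 8 replicates.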
# [7] = substrate: COc1ccc2cc(C(C#N)OC(=O)OCC3CO3)ccc2c1; experiment: Kinetic constants determination, human mEH; type: biochemical; details: other: Tris/HCl pH 9.0 100 mM, 0.1 mg/mL BSA, 37°C
# [8] = substrate: COc1ccc2cc(C(C#N)OC(=O)OCC3CO3)ccc2c1; experiment: Kinetic constants determination, rat mEH; type: biochemical; details: other: Tris/HCl pH 9.0 100 mM, 0.1 mg/mL BSA, 37°C
molecule,measurement,setting,value
CC(C)[C@H](C(=O)O[C@H](C#N)c1cccc(Oc2ccccc2)c1)c1ccc(Cl)cc1 [Asana],mEH inhibition with cSO as substrate,mEH [1],no inhibition was observed
same,mEH inhibition on retest with 11 in the inhibition potency assay,mEH [2],confirmed mEH inhibition
same,inhibition of human mEH in library screen,human mEH [3],significant inhibition
same,inhibition of rat mEH in library screen,rat mEH [4],significant inhibition
Brc1ccc(Oc2ccc(Br)cc2Br)c(Br)c1 [BDE47],mEH inhibition with cSO as substrate,mEH [1],no inhibition was observed
same,mEH inhibition on retest with 11 in the inhibition potency assay,mEH [2],confirmed mEH inhibition
same,inhibition of human mEH in library screen,human mEH [3],significant inhibition
same,inhibition of rat mEH in library screen,rat mEH [4],significant inhibition
"O=C(OCC1CO1)Oc1ccc([N+](=O)[O-])cc1 (stereo not drawn) [compound 6, 4-Nitrophenyl (oxiran-2-yl)methyl carbonate]",Rat mEH S/B (signal to background ratio),rat mEH [5],5
same,Rat mEH S/N (signal to noise ratio),rat mEH [5],32
same,Rat mEH Spec. act.,rat mEH [5],29 ± 2 nmol/min/mg
same,Rat mEH Z' (screening window coefficient),rat mEH [5],0.67
same,Human mEH S/B (signal to background ratio),human mEH [6],3
same,Human mEH S/N (signal to noise ratio),human mEH [6],53
same,Human mEH Spec. act.,human mEH [6],51 ± 2 nmol/min/mg
same,Human mEH Z' (screening window coefficient),human mEH [6],0.82
same,background hydrolysis,Background,0.31 ± 0.02 nmol/min
Oc1cc(Cl)ccc1Oc1ccc(Cl)cc1Cl [triclosan],mEH inhibition with cSO as substrate,mEH [1],no inhibition was observed
same,mEH inhibition on retest with 11 in the inhibition potency assay,mEH [2],confirmed mEH inhibition
same,inhibition of human mEH in library screen,human mEH [3],significant inhibition
same,inhibition of rat mEH in library screen,rat mEH [4],significant inhibition
human mEH (Homo sapiens) (protein) MWLEILLTSVLGFAIYWFISRDKEETLPLEDGWWGPGTRSAAREDDSIRPFKVETSDEEIHDLHQRIDKFRFTPPLEDSCFHYGFNSNYLKKVISYWRNEFDWKKQVEILNRYPHFKTKIEGLDIHFIHVKPPQLPAGHTPKPLLMVHGWPGSFYEFYKIIPLLTDPKNHGLSDEHVFEVICPSIPGYGFSEASSKKGFNSVATARIFYKLMLRLGFQEFYIQGGDWGSLICTNMAQLVPSHVKGLHLNMALVLSNFSTLTLLLGQRFGRFLGLTERDVELLYPVKEKVFYSLMRESGYMHIQCTKPDTVGSALNDSPVGLAAYILEKFSTWTNTEFRYLEDGGLERKFSLDDLLTNVMLYWTTGTIISSQRFYKENLGQGWMTQKHERMKVYVPTGFSAFPFELLHTPEKWVRFKYPKLISYSYMVRGGHFAAFEEPELLAQDIRKFLSVLERQ,Km,[7],3.8 ± 0.6 µM
same,Vmax,[7],0.042 µmol/min/mg
same,Vmax/Km,[7],11000 µL/min/mg
rat mEH (Rattus norvegicus) (protein) MWLELVLASLLGFVIYWFVSRDKEETLPLGDGWWGPGSKPSAKEDESIRPFKVETSDEEIKDLHQRIDRFRASPPLEGSRFHYGFNSNYMKKVVSYWRNEFDWRKQVEILNQYPHFKTKIEGLDIHFIHVKPPQLPSGRTPKPLLMVHGWPGSFYEFYKIIPLLTDPKSHGLSDEHVFEVICPSIPGYGYSEASSKKGLNSVATARIFYKLMTRLGFQKFYIQGGDWGSLICTNMAQMVPNHVKGLHLNMAFISRSFYTMTPLLGQRFGRFLGYTEKDIELLYPYKEKVFYSIMRESGYLHIQATKPDTVGCALNDSPVGLAAYILEKFSTWTKSEYRELEDGGLERKFSLDDLLVNIMIYWTTGTIVSSQRYYKENLGQGIMVHKHEGMKVFVPTGFSAFPSELLHAPEKWVKVKYPKLISYSYMERGGHFAAFEEPKLLAQDIRKFVSLAELQ,Km,[8],2.3 ± 0.4 µM
same,Vmax,[8],0.089 µmol/min/mg
same,Vmax/Km,[8],40000 µL/min/mg
